NPY Y2 blocker: NPY-Y2 receptor antagonists, primary screen, cell-based | NPY-Y2 expressing cells, antagonist mode | inhibition, % at 2.7 µM | actives 0.99% (n = 140,000) | AID 793, 2007; in the data active = inhibition above about 17%
EP2 modulator: EP2 receptor modulators, cAMP readout, primary screen, cell-based, HTRF cAMP, PGE2 stimulation; EP2-expressing cells, cAMP HTRF FRET, PGE2 co-stimulation; induction, % at 25 µM; actives 0.83% (n = 260,000); AID 940, 2007;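 active = compounds whose cAMP rise, as percent of the full-agonist control response, exceeds 60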;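 note: rat C6 glioma line stably carrying human EP2 under a CMV promoter; the protocol text gives 20 µM as final concentration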
NPY-Y1 PAM-ag: NPY-Y1 receptor potentiators or agonists, primary screen, cell-based; Neuropeptide Y receptor type 1 (Homo sapiens), P25929; NPY-Y1 expressing cells, potentiator/agonist activation; activation, % at 3.6 µM; actives 0.37% (n = 220,000); in the data active = activation above about 33%, passing the limit was not always enough;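 note: cells stimulated with NPY at EC10 then isoproterenol at EC100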
Target sequence (P25929 whole entry, looked up): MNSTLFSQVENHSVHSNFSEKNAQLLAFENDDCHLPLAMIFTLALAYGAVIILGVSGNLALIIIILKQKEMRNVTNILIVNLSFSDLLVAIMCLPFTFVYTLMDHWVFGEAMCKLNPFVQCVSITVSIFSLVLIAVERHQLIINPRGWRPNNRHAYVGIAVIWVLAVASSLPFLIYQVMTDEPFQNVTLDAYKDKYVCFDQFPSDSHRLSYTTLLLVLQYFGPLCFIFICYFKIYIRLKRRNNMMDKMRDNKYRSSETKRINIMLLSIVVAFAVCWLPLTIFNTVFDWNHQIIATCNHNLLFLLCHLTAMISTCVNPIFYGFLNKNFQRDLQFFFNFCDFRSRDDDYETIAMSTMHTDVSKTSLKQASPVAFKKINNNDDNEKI
NPY Y1 blocker: NPY-Y1 receptor antagonists, primary screen, cell-based | HEK293-CNG Y1 cells, membrane potential fluorescence; NPY at EC95, then isoproterenol | inhibition, % at 3.6 µM | Neuropeptide Y receptor type 1 (Homo sapiens), P25929 | AID 1040, 2008 | actives 1% (n = 200,000);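 active = inhibition above the campaign mean inhibition of all tested compounds plus 3 SD, cut at about 20% in these data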
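material = HEK293 cells with Y1 receptor plus CNG channel | also added = NPY 25 nM then isoproterenol 1 µM plus Ro 20-1724 25 µM | schedule = dye 3 h, compound 60 min room temperature, stimulation 45 min | measured by = membrane potential fluorescence | benchmarks = high control isoproterenol alone, low control NPY with isoproterenol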
NPY-Y2 PAM-ag: NPY-Y2 potentiators or agonists, primary screen, cell-based; AID 1359, 2008; actives 0.45% (n = 220,000); cells expressing NPY-Y2, potentiator/agonist read-out; activation, % at 3.6 µM; in the data active = activation above about 27%;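 note: cells stimulated with NPY near EC25 plus isoproterenol at EC100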
PGE2 EP2 inh: human EP2 receptor antagonists, primary screen, TR-FRET cAMP, C6 glioma cells | inhibition, % at 25 µM | C6 glioma cells expressing human EP2; cells stimulated with saturating PGE2 | actives 0.52% (n = 260,000);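 active = percent inhibition above 40 after rounding to a whole number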;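 note: rat C6 glioma host cells with rolipram phosphodiesterase inhibitor present; the protocol text gives 20 µM as final concentration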
Hits are given with their value; i = inactive; nt = no result given; ! = a repeat was not active. Shown are actives, neighbours in structure and some others; about 2.8% of the full set was active somewhere.

SMILES | NPY Y2 blocker | EP2 modulator | NPY-Y1 PAM-ag | NPY Y1 blocker | NPY-Y2 PAM-ag | PGE2 EP2 inh
CCC(=O)Nc1ccccc1C(=O)OC(c1ccccc1)c1ccccc1 | 24.5 | i | i | 26.9 | i | i
O=S(=O)(c1cccc2cccnc12)N(CCO)CCO | i | i | 36 | i | i | i
COc1ccccc1-c1ccc(NC2CCCC2)nn1 | i | i | i | i | i | i
COCCCNC(=O)c1cc(-c2cccc(OC)c2)nc2c(C)cc(C)cc12 | nt | i | nt | nt | nt | i
Oc1ccc(/C=N/N2CCN(C3c4ccccc4-c4ccccc43)CC2)cc1 | nt | i | i | nt | i | i
Cc1nc2ccc(NC(=O)c3cc([N+](=O)[O-])cc([N+](=O)[O-])c3Cl)cc2s1 | i | i | i | i | i | 121
COc1ccc(C(c2c[nH]c3ccccc23)c2c[nH]c3ccccc23)cc1O | i | i | 32 | i | 39 | i
CC(=O)O[C@H]1CC[C@@]2(C)C(=CC[C@@H]3[C@H]4CC[C@@H]([C@H](C)C(=O)O)[C@]4(C)CC[C@H]32)C1 | nt | i | nt | nt | nt | i
CCS(=O)(=O)c1ccc(Sc2nncn2C)c([N+](=O)[O-])c1 | nt | i | i | i | i | i
CCCCNc1nc(NC)nc(Cl)c1SC | nt | 63 | i | i | i | i
CC(C)(C)n1nnnc1C(c1cccs1)N(Cc1ccccc1)Cc1ccco1 (configuration not stated) | 20 | i | i | 27 | i | i
CCc1ccc2[nH]c(=O)c(CN(Cc3cccs3)C(CC)c3nnnn3C(C)(C)CC)cc2c1 (configuration not stated) | nt | 60.8 | nt | nt | nt | i
Cc1cccc(OCC(O)Cn2c(=N)n(CCN3CCCCC3)c3ccccc32)c1 (configuration not stated) | 84 | i | i | 57 | i | i
CC(C)Cn1cnc2c(SCc3ccc(Cl)cc3Cl)nc(N)nc21 | nt | i | nt | nt | nt | 52.5
Cc1ccsc1/C=N/NC(=O)c1ccncc1 | nt | i | i | i | i | i
O=C(CN1c2ccccc2Sc2ccccc21)NNC(=S)Nc1ccc(Cl)cc1 | nt | i | i | nt | i | i
CCC(=O)N(CC)c1nc(-c2ccc(Cl)cc2)cs1 | nt | i | nt | nt | nt | i
CCC(NC(=O)Nc1nnc(C(F)(F)F)s1)(C(F)(F)F)C(F)(F)F | 24.9 | i | i | 38.4 | i | i
CCOC(=O)c1c(-c2ccccc2)csc1NC(=O)COC | nt | 80.0 | nt | nt | nt | i
CCOC(=O)c1c(-c2ccncc2)csc1N | i | i | i | i | i | i
Cc1ccc(-c2c[n+](Cc3ccc(Cl)c(Cl)c3)c3n2CCC3)cc1 | i | i | i | i | i | i
N#Cc1ccc(NC(=O)c2nc3ncccn3n2)cc1 | nt | i | nt | nt | nt | i
O=C1C2CCCCC2C(=O)N1Cc1ccccc1 (configuration not stated) | nt | i | i | i | i | i
CC(=O)Nc1ccc(OCC(O)CNC2CCCC2)cc1 (configuration not stated) | i | i | i | i | i | nt
O=C(c1ccco1)N1CCC(n2nc(C3CC3)ccc2=O)CC1 | nt | i | nt | nt | nt | i
SMILES | NPY Y2 blocker | EP2 modulator | NPY-Y1 PAM-ag | NPY Y1 blocker | NPY-Y2 PAM-ag | PGE2 EP2 inh
Cc1ccccc1/C=c1\s/c(=C\C(=O)C(C)(C)C)[nH]c1=O | 24 | i | i | 22 | i | i
N/C(=N\OC(=O)c1cccs1)C1(c2ccc(Cl)cc2Cl)CC1 | nt | i | i | nt | i | 54
CCOC(=O)COc1ccc(C2Oc3c(cccc3OC)C=C2[N+](=O)[O-])cc1 (configuration not stated) | nt | i | nt | nt | nt | 53
Cc1ccc(C(=O)Nc2ccc(N3CCN(S(C)(=O)=O)CC3)cc2)c(C)c1 | nt | i | nt | nt | nt | i
CC(C)(C)C1CCC2(CC1)CCN(CCCN1CCOCC1)CC2 | nt | i | nt | nt | nt | 44.0
Cn1c(=N)n(CC(O)c2cccc3ccccc23)c2ccccc21 (configuration not stated) | 24.4 | i | i | 33.8 | i | i
COc1ccc2nc(SCC(=O)N3CCN(c4ccccc4)CC3)c(C#N)cc2c1 | nt | i | nt | nt | nt | i
CC(C)Sc1nc2c(c(=O)[nH]c(=O)n2C)n1CCCc1ccccc1 | nt | 71.4 | nt | nt | nt | i
c1ccc(Cn2ncc3c2ncn2nc(CSc4nc5ccccc5o4)nc32)cc1 | nt | i | nt | nt | nt | i
CC(c1ccccc1)N(CCC(c1ccccc1)C1CCOC(C)(C)C1)C(=O)c1ccco1 (configuration not stated) | i | i | i | i | i | i
O=C(Nc1cccc(-c2cn3ccccc3n2)c1)c1cccc(Cl)c1 | i | i | i | i | i | 61
COc1ccc(-c2cc(C(F)F)n3ncc(C(=O)NCC4CCCO4)c3n2)cc1 (configuration not stated) | 29 | i | i | 29 | i | i
COCCCn1c(SCc2nnc(-c3ccc(OC)c(OC)c3)o2)nc2ccccc2c1=O | i | i | i | i | i | i
N/C(=N/O)c1cn([C@H]2O[C@@H](CO)[C@H](O)[C@H]2O)c2ncnc(NO)c12 | nt | i | nt | nt | nt | 47
COc1ccc(NS(=O)(=O)c2cccc(C(=O)NNC(=O)c3cc(C)oc3C)c2)cc1 | i | i | i | i | i | i
CCC(=O)Nc1c2c(nn1-c1ccc(F)cc1)CS(=O)C2 (configuration not stated) | i | i | i | i | i | i
CC(C)(C)n1nnnc1C(c1ccccn1)N(Cc1ccccc1)Cc1ccc(Cl)cc1 (configuration not stated) | i | i | i | i | i | i
O=c1c2ccccc2c(-c2ccc(Cl)cc2)nn1-c1ccccc1 | i | 63.2 | i | i | i | i
C=CCn1c(Cc2ccccc2)n[nH]c1=S | nt | i | i | i | i | i
Cc1ccc(C(=O)n2c3ccccc3c3ccccc32)cc1 | i | 64 | i | i | i | i
Cc1cc(CN2CCCCC2)c(O)c(CN2CCCCC2)c1 | nt | i | nt | nt | nt | 59
COc1c(Cl)cc(Cl)cc1C1C(C#N)=C(N)Oc2n[nH]c(-c3cc(C)sc3C)c21 (configuration not stated) | nt | i | nt | nt | nt | i
Cc1ncc(-c2ccncc2)c(C2CCCN(C(=O)c3cccnc3)C2)n1 (configuration not stated) | nt | i | nt | nt | nt | nt
Cc1cc(C)c2c(CC(=O)O)coc2c1 | i | i | i | 24 | i | i
CC(C)(C)c1ccc(CN2N=Nc3ccccc3S2(=O)=O)cc1 | i | i | i | i | i | i
CC(C)OP(=O)(OC(C)C)/C(C=O)=N\Nc1ccc([N+](=O)[O-])cc1 | nt | i | 50.7 | nt | 53.3 | i
CN1[C@@H](c2ccccc2)CC(=NO)C[C@H]1c1ccccc1 | nt | i | nt | nt | nt | 42
CCC(CC)c1nnc(NC(=O)CCCOc2ccccc2)s1 | nt | 62 | nt | nt | nt | i
C[N+](C)(C)c1nc(N)nc2c1ncn2[C@H]1O[C@@H](CO)[C@H](O)[C@H]1O | nt | i | nt | nt | nt | 45

Bioassay records deposited in PubChem BioAssay by several laboratories.
